Data set [1] can be described thus: Drug metabolism in monkey hepatocytes assessed as formation of 3-(4-((6-methoxy-1-methyl-1H-benzo[d]imidazol-2-yl)methoxy)phenyl)-2-(methylsulfinyl)propanamide at 30 uM after 3 hrs by radio-HPLC/LC-MS/MS analysis in presence of NADPH-generating system/SAM. To be noted: cynomolgus monkey.
Data set [2] concerns the target T1, Cytochrome P450 1A2 (Homo sapiens, UniProt P05177).
T1 sequence (P05177 whole entry): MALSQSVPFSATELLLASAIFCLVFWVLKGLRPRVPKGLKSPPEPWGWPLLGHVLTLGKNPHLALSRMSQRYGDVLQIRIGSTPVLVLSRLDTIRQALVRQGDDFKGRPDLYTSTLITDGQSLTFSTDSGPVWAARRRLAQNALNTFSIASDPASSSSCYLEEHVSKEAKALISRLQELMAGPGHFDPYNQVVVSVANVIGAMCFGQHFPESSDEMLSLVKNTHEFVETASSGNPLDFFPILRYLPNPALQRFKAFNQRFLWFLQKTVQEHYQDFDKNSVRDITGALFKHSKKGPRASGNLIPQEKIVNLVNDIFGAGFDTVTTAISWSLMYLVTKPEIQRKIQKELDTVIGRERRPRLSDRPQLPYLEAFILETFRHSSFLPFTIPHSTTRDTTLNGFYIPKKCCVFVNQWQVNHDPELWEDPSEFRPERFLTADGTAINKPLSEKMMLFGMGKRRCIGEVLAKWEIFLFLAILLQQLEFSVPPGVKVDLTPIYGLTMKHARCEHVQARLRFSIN
Briefly: Activity of human CYP1A2 expressed in microsomes isolated from baculovirus infected insect cell assessed as enzyme-mediated 5-hydroxy-5-(4-((6-methoxy-1-methyl-1H-benzo[d]imidazol-2-yl)methoxy)benzyl)thiazolidine-2,4-dione formation at 20 uM after 2 hrs by radio-HPLC/LC-MS/MS analysis in presence of NADPH-generating system and NADPH-generating system/SAM. Format: ADME. In short, it runs like this: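 Baculovirus/insect-cell microsomes expressing single human CYPs, 1 mg/ml protein, with 50 mM potassium phosphate (pH 7.4) or 100 mM Tris-HCl (pH 7.5). NADPH-generating system: 2 mM NADP⁺, 20 mM glucose 6-phosphate, 2 units/ml G6PDH, 10 mM MgCl₂. [¹⁴C]rivoglitazone at 20 μM, 2 h at 37°C with shaking. Control used insect-cell control supersomes. Stopped with acetonitrile; supernatant concentrated under nitrogen; metabolites analysed by radio-HPLC, LC-MS and LC-MS/MS.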

In data set [3] the target is T2, UDP-glucuronosyltransferase 1A3 (Homo sapiens, UniProt P35503).
T2 sequence (P35503 whole entry): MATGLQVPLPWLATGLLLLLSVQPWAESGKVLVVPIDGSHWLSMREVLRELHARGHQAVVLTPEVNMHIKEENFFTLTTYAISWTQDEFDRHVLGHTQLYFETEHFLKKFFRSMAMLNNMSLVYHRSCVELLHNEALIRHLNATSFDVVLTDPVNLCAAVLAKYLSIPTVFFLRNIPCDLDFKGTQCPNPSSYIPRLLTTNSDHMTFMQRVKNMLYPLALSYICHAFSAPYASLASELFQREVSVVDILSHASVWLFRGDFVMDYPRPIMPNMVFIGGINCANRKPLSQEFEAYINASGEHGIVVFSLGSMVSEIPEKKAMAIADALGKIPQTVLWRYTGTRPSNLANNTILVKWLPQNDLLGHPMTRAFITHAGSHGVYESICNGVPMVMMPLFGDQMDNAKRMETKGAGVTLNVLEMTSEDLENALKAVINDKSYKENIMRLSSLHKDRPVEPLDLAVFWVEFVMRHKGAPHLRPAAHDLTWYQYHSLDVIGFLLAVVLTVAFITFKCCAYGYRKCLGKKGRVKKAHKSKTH
Briefly: Activity of human UGT1A3 expressed in microsomes isolated from baculovirus infected insect cell assessed as enzyme-mediated (2S,3S,4S,5R,6R)-6-((1-carboxy-2-(4-((6-methoxy-1-methyl-1H-benzo[d]imidazol-2-yl)methoxy)phenyl)ethylthio)carbonylamino)-3,4,5-trihydroxytetrahydro-2H-pyran-2-carboxylic acid formation at 20 uM after 4 hrs by radio-HPLC/LC-MS/MS analysis in presence of NADPH-generating system/SAM. Format: ADME.

The target in data set [4] is T3, UDP-glucuronosyltransferase 1A9 (Homo sapiens, UniProt O60656).
T3 sequence (O60656 whole entry): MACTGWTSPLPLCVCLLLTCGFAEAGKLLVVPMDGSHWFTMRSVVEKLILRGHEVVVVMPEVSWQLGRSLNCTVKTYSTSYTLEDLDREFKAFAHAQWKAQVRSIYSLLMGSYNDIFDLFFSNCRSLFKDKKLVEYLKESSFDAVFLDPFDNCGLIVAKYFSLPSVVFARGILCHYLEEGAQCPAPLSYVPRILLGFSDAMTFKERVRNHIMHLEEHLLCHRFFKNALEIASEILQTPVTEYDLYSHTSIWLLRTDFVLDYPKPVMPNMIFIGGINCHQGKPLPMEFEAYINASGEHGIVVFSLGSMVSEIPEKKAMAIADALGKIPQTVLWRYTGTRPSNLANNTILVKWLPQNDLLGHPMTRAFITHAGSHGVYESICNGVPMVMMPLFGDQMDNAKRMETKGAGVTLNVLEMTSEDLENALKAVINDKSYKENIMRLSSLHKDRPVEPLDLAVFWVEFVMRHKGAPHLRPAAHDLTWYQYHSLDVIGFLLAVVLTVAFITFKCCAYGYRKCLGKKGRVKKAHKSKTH
Kind of data set: Activity of human UGT1A9 expressed in microsomes isolated from baculovirus infected insect cell assessed as enzyme-mediated 2-mercapto-3-(4-((6-methoxy-1-methyl-1H-benzo[d]imidazol-2-yl)methoxy)phenyl)propanoic acid formation at 20 uM after 4 hrs by radio-HPLC/LC-MS/MS analysis in presence of UDPGA. The class given is ADME.

Data set [5] deals with Cytochrome P450 3A4 (Homo sapiens, UniProt P08684). Kind of data set: Activity of human CYP3A4 expressed in microsomes isolated from baculovirus infected insect cell assessed as enzyme-mediated (2S,3S,4S,5R,6R)-3,4,5-trihydroxy-6-(5-(4-((6-methoxy-1-methyl-1H-benzo[d]imidazol-2-yl)methoxy)benzyl)-2,4-dioxothiazolidin-3-yl)tetrahydro-2H-pyran-2-carboxylic acid formation at 20 uM after 2 hrs by radio-HPLC/LC-MS/MS analysis in presence of UDPGA and UDPGA/SAM. Format: ADME.

A short description of data set [6]: Drug metabolism in human hepatocytes assessed as formation of 5-hydroxy-5-(4-((6-methoxy-1-methyl-1H-benzo[d]imidazol-2-yl)methoxy)benzyl)thiazolidine-2,4-dione at 30 uM after 3 hrs by radio-HPLC/LC-MS/MS analysis in presence of NADPH-generating system and NADPH-generating system/SAM. The class given is ADME, cell-based, Hepatocyte.
For data set [7], the system named is Liver microsome. Kind of data set: Drug level in Sprague-Dawley rat liver microsomes treated with [14C]-rivoglitazone at 20 uM after 2 to 4 hrs by radio-HPLC/LC-MS/MS analysis in presence of UDPGA, UDPGA/SAM and NADPH-generating system. Format: ADME. On the technique in general: Liver microsomes are a subcellular fraction often used to study metabolism.

From ChEMBL document CHEMBL3526048, “In vitro metabolism of rivoglitazone, a novel peroxisome proliferator-activated receptor γ agonist, in rat, monkey, and human liver microsomes and freshly isolated hepatocytes” (Drug Metab Dispos, 2011) come the findings set out here.

SMILES strings stand for the structures.

Sequence of Cytochrome P450 3A4 (P08684 whole entry): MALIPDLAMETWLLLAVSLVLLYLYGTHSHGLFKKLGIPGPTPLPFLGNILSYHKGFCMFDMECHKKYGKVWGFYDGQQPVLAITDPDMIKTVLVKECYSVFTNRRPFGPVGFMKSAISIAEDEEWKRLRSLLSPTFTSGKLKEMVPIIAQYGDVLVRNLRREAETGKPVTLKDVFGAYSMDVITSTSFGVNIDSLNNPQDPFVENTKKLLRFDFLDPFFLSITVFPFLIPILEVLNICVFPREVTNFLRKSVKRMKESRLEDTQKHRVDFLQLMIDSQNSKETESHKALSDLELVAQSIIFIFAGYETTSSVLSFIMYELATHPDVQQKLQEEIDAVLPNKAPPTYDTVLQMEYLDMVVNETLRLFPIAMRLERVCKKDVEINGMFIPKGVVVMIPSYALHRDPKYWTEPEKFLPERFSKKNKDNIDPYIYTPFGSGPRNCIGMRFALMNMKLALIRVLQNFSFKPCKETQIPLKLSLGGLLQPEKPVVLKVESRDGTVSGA

For `COc1ccc2nc(COc3ccc(C[14CH]4SC(=O)NC4=O)cc3)n(C)c2c1.Cl` (racemic), the Drug metabolism result is listed as “metabolite_not_detected” in data set [1]; “metabolite_detected” in data set [2]; “metabolite_detected” in data set [3]; “metabolite_not_detected” in data set [4]; “metabolite_not_detected” in data set [5]; “metabolite_detected” in data set [6].

Regarding `COc1ccc2nc(COc3ccc(CC(S)C(=O)O)cc3)n(C)c2c1` (configuration not stated), the Drug metabolism entry in data set [7] is recorded as “metabolite_detected”.
